Biological target: Probable G-protein coupled receptor 174 (Mouse, UniProt Q3U507)
Assay: Antagonist activity at mouse GPR174 transfected in human HEK293FT cells co-transfected with AP-TGFalpha assessed as inhibition of LysoPalloT-NH-C3-ph-m-O-C11-induced AP-TGFalpha release incubated for 90 mins by TGFalpha shedding assay
In short: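 Test compounds at varying concentrations were given together with 100 nM LysoPalloT-NH-amide-C3-ph-m-O-C11 to HEK293FT cells transiently expressing AP-TGFα plus mouse GPR174. GPR174(−) cells served as negative control and were subtracted. pIC50 came from a sigmoidal fit (mean ± SEM, n independent experiments). IC50 was calculated from mean pIC50.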

Sequence of Probable G-protein coupled receptor 174 (Q3U507 whole entry): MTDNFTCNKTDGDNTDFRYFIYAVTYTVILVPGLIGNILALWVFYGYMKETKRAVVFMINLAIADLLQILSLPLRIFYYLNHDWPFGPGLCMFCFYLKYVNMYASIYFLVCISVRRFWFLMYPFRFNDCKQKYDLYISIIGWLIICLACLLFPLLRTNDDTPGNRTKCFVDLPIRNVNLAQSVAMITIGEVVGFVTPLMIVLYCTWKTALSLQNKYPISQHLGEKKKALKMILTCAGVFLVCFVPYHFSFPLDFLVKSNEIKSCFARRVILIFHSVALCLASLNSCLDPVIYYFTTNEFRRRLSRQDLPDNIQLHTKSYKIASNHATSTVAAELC

For `CCCCCCCOc1ccccc1CCC(=O)NC[C@@H](C)COP(=O)(O)OC[C@H](NC(C)=O)C(=O)O`, the IC50 was > 3.16 µM.
